Results collected from several papers.
Lines come from different studies, so protocols differ.

SMILES	assay	system	conditions	solubility
CCOc1ccc2cc(-c3nn(C4CCCCC4)c(N)c3C(N)=O)cnc2c1		PBS	pH 6.5, 25 °C	34.3 µM
O=C(Nc1ccc(S(=O)(=O)N2CCC(Cl)CC2)cc1)c1ccc([N+](=O)[O-])o1		aqueous buffer	pH 7.4	9.7 µM
Fc1ccc(-c2nc3c(C4CCNCC4)nccc3[nH]2)cc1F	shake flask	aqueous buffer	pH 6.5	> 200 µM
CCCn1nc(C(=O)N2CCCCC2)c2c1CCC(NCc1ccc(N3CCCCC3)cc1)C2 (stereo not shown)		PBS	16 h, pH 7.4	463 µM
COc1cc(/C=C/C(=O)CC(=O)/C=C/c2ccc(O)c(OC)c2)ccc1O	absorbance	water		0.56 µg/mL
CS(=O)(=O)N1CCN(Cc2cc3nc(-c4cccc5[nH]ncc45)nc(N4CCOCC4)c3s2)CC1		FaSSIF		1 µg/mL
COc1ccccc1C(=O)Nc1cccc(NC(=O)c2cccc(C)c2)c1		aqueous buffer	pH 7.4	0.47 µM
CN1CCN(CC2CCN(c3nccc4[nH]c(-c5cccc(OC(F)(F)F)c5)nc34)CC2)CC1	shake flask	aqueous buffer	pH 6.5	> 200 µM
Cl.Clc1ccc2c(c1)nc(NCCNCc1ccccc1)n2Cc1ccccc1	shake flask	aqueous buffer	20 h, pH 6.5, 25 °C	25 µM
CCOC(=O)C1=C(C)NC(C)=C(C(=O)OC)C1c1cccc([N+](=O)[O-])c1 (stereo not shown)		FaSSIF	24 h, pH 7.4, 37 °C	8 µg/mL
O=C(CCCCCCC(=O)Nc1ccccc1)NO	HPLC	water	48 h, pH 6, 25 °C	160 µg/mL
CC[C@H](C)[C@H](NC(=O)[C@H](Cc1ccccc1)NC(=O)[C@H](Cc1ccc(O)cc1)NC(=O)[C@@H]1CCCN1C(=O)[C@@H](N)Cc1ccc(O)cc1)C(=O)N1CCC[C@H]1C(=O)N[C@H](CCCCN)C(=O)NCC(=O)N[C@H](CCCCN)C(=O)NCC(=O)N[C@@H](CCC(=O)O)C(=O)N[C@H](C(=O)N[C@@H](CC(N)=O)C(=O)N[C@@H](CC(C)C)[C@@H](O)CC(=O)N[C@H](C(=O)N[C@@H](C)C(=O)N[C@@H](CCC(=O)O)C(=O)N1CCC[C@@H]1C(=O)N[C@@H](CCCCNC(=O)CCC(=O)O[C@H]1CC[C@@]2(C)C(=CC[C@H]3[C@@H]4CC[C@H]([C@H](C)CCCC(C)C)[C@@]4(C)CC[C@@H]32)C1)C(N)=O)C(C)C)C(C)C		aqueous buffer	pH 6.5	> 718 µg/mL
Cc1c(F)cccc1Nc1nc(NCc2ccccc2)c2ccccc2n1		aqueous buffer	pH 6.2	0.05 µg/mL
COc1cccc(OC)c1-c1nc(C(=O)N[C@@H](CC(C)C)C(=O)O)cn1-c1cccc2ccccc12		aqueous buffer	pH 5	103 µg/mL
Cc1cc2c(cc1C)[n+](Cc1ccc3ccccc3n1)cn2Cc1ccc2ccccc2n1.[Cl-]		water		> 500 µg/mL
COC(=O)c1ccc(N)cc1		PBS	pH 7.4	1800 µg/mL
COc1cc(F)c(S(=O)(=O)N2CCN(S(=O)(=O)c3cccc(N)c3)CC2)c(F)c1		aqueous buffer		< 0.4 µg/mL
Clc1ccc2c(c1)nc(C1CCNCC1)n2Cc1ccccc1	shake flask	aqueous buffer	20 h, pH 6.5, 25 °C	125 µM
CC(=O)c1cccc(OCc2cc(C(=O)N(C)[C@@H](C)c3ccccn3)no2)c1		PBS		96 µM
NC(=O)c1ccc(N(Cc2ccc(C3CCCCC3)cn2)C(=O)[C@H]2CCN2S(=O)(=O)c2c(F)c(F)c(F)c(F)c2F)cc1O		simulated intestinal fluid		117 µg/mL
O=C(Nc1cc(F)c(F)c(F)c1)c1ccc(F)c(S(=O)(=O)NCc2cccc(B(O)O)c2)c1		aqueous buffer	pH 7.4	427 µg/mL
O=C(c1ccccn1)N(Cc1cccs1)C1(C(=O)NC2CCCCC2)CCCCC1		aqueous buffer	pH 5	5.7 µg/mL
COc1c(Cl)cccc1Nc1nc(NCc2ccccc2)c2ccccc2n1		aqueous buffer	pH 7.4	0.06 µg/mL
CCc1nc2nc(C)cc(Nc3ccc(C(F)(F)F)cc3)n2n1	nephelometry	aqueous buffer	pH 6.5	39 to 78 µM
Cc1ccc(Nc2nc(NCc3ccccc3)c3ccccc3n2)cc1F		aqueous buffer	pH 5	0.13 µg/mL
Cc1ccc(-c2ccccc2C(=O)Nc2c(C)cccc2C(=O)O)cc1	shake flask	aqueous buffer	24 h, pH 6.5, 25 °C	175 µM
Cc1c(F)cccc1NC(=O)Nc1ccc(Cl)c(S(=O)(=O)[C@H]2CCCNC2)c1O		aqueous buffer	4 h, pH 10	68 µg/mL
Clc1ccc2c(c1)nc(NCc1ccccn1)n2Cc1ccccc1	shake flask	aqueous buffer	20 h, pH 6.5, 25 °C	15 µM

SMILES	assay	system	conditions	solubility
CN1C(C(=O)Nc2ccccn2)=C(O)c2ccccc2S1(=O)=O	shake flask	aqueous buffer	48 h, pH 6.5	7 to 9 µg/mL
COc1ccc(Nc2nc(NCc3ccccc3)c3ccccc3n2)cc1F		aqueous buffer	pH 5	3.4 µg/mL
CSc1nc2nc(C)cc(Nc3ccc(S(F)(F)(F)(F)F)cc3)n2n1	nephelometry	aqueous buffer	pH 6.5	7.8 to 15 µM
CCCCCCCCCCCCN1CCCC1=O		PBS	48 h, pH 7.4, 25 °C	21 µM
N=C(N)NCc1ccc(NC(=O)c2ccc(C(=O)Nc3ccc(C4=CCN(C(=N)N)CC4)cc3)cc2)cc1	shake flask	aqueous buffer	pH 7.4	171 µg/mL
Clc1cccc(Nc2nc(NCc3cccc(Br)c3)c3ccccc3n2)c1		aqueous buffer	pH 6.2	0.02 µg/mL
CC[C@H](C)[C@H](NC(=O)[C@H](CO)NC(=O)[C@H](CCCNC(=N)N)NC(C)=O)C(=O)N[C@H]1CSSC[C@@H](C(=O)N[C@H](C(N)=O)[C@@H](C)O)NC(=O)[C@H](CCCNC(=N)N)NC(=O)[C@H](Cc2c[nH]cn2)NC(=O)[C@H](C)NC(=O)CNC(=O)[C@H](Cc2c[nH]c3ccccc23)NC(=O)[C@H](CC(=O)O)NC(=O)[C@H](CCC(N)=O)NC(=O)[C@H](Cc2c[nH]c3ccccc23)NC(=O)[C@H](C(C)C)NC1=O		PBS	pH 7.4	3690 µg/mL
c1ccc(CNc2nc(N3CCNc4ccccc43)nc3ccccc23)cc1		aqueous buffer	pH 7.4	0.02 µg/mL
Cc1cc(Nc2ccc(C(F)(F)F)cc2)n2nc(CCO)nc2n1	nephelometry	aqueous buffer	pH 6.5	19 to 37 µM
CCn1c(-c2nc3cc(C(=O)N4CCC[C@@H](N)C4)cc(OC)c3n2C)cc2cccnc21		aqueous buffer		396 µM
COCCc1nc2nc(C)cc(Nc3ccc(S(F)(F)(F)(F)F)cc3)n2n1	nephelometry	aqueous buffer	pH 6.5	31 to 62 µM
O=C(O)Cc1ccccc1Nc1c(Cl)cccc1Cl		PBS	pH 7.4	199 µM
Cc1cc2[nH]c(-c3cc(F)cc(F)c3)nc2c(N2CCC(CN3CCN(C)CC3)CC2)n1	shake flask	aqueous buffer	pH 6.5	> 200 µM
Cc1ccc(F)cc1Nc1nc(NCc2ccccc2)c2ccccc2n1		aqueous buffer	pH 5	5.6 µg/mL
CCC(=O)O[C@]1(C(=O)SCF)[C@H](C)C[C@H]2[C@@H]3C[C@H](F)C4=CC(=O)C=C[C@]4(C)[C@@]3(F)[C@@H](O)C[C@@]21C		FaSSIF		3.12 µM
CCCN(C)Cc1cc(-c2[nH]c3cccc(F)c3c(=O)c2C)ccc1Cc1ccc(OC(F)(F)F)cc1		PBS	pH 7.4	< 0.2 µM
CC(C)Cc1ccc(C(C)C(=O)O)cc1 (stereo not shown)		PBS	pH 7.4	4580 µg/mL
CC(C)(C)n1nc(-c2cnc3cc(F)ccc3c2)c(C(N)=O)c1N		PBS	pH 6.5, 25 °C	> 100 µM
CC(C)CC(=O)N1CCC[C@H](COc2cccc3c2C(N)=NS(=O)(=O)[N-]3)C1.[Na+]		ethanol		217000 µM
CCCCOC(=O)c1ccc(O)cc1		PBS	pH 7.4	310 µg/mL
CNc1nc2ccccc2n2c(-c3cccc(OC)c3)cnc12	HPLC	ethanol		500 µg/mL
COc1cccc(OC)c1-c1cc(C(=O)N[C@@H](CC(C)C)C(=O)O)nn1-c1ccnc2cc(Cl)ccc12		aqueous buffer	pH 6.2	> 155 µg/mL
CCCOc1ccc2cc(-c3nn(C(C)(C)C)c(N)c3C(N)=O)cnc2c1		PBS	pH 6.5, 25 °C	12.7 µM
CN1CCN(C[C@H]2CCCN(c3nccc4[nH]c(-c5cc(F)cc(F)c5)nc34)C2)CC1	shake flask	aqueous buffer	pH 6.5	> 200 µM
Cc1cc(F)cc(Nc2nc(NCc3ccccc3)c3ccccc3n2)c1		aqueous buffer	pH 6.2	< 0.01 µg/mL
Cl.c1ccc(Cn2c(N3CCNCC3)nc3cc(-c4cc[nH]n4)ccc32)cc1	shake flask	aqueous buffer	20 h, pH 6.5, 25 °C	195 µM
CCOc1ccc2cc(-c3nn(C(C)C)c(N)c3C(N)=O)ccc2n1		PBS	pH 6.5, 25 °C	> 100 µM
